Reference: article PMC6371780 (ACS chemical neuroscience, 2018)
Like-named read-outs stand apart in the source and are kept apart here. Blank lines part the entries; values can stand above or below the molecule they belong to.

Columns and labels:
COX-1 [1] = settings: cited from earlier work
COX-1 [2] = settings: cited from earlier work; for IC50: read-out: IC50 COX-1 monkey
COX-1 [3] = settings: cited from earlier work; remark: listed apart in the source
COX-2 [4] = settings: read-out: IC50 COX-2 monkey; cited from earlier work
COX-1 [5] = target: T1, COX-1 (Macaca mulatta, UniProt F6S984); assay: kinetic modeling of PET data; format: in vivo, rhesus monkey; settings: for VND of [11C]PS13 (x-axis intercept of Lassen plot), by blocker experiment: PS13 1 mg/kg or KTP-Me 3 mg/kg as blocker; for reduction of [11C]PS13 brain regional VT values by preadministration: KTP-Me 3 mg/kg, MC1 0.3 mg/kg i.v.
T1 sequence (F6S984 25-599): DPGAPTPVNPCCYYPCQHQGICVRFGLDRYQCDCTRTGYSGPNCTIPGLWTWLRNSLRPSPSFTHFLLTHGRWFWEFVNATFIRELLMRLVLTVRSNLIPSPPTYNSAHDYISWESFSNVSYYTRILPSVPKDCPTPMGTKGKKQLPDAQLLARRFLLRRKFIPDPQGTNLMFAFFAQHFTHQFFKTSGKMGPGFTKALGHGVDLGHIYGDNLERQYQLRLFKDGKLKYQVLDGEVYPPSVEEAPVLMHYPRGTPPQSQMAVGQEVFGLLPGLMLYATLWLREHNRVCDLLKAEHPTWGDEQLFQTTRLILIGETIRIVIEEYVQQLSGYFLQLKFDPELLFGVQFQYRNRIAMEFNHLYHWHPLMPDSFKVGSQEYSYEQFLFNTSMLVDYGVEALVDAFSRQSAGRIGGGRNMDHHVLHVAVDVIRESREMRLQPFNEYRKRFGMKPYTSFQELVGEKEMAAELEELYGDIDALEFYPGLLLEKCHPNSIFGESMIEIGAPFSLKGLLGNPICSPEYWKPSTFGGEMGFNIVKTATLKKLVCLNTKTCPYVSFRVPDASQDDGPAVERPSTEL
Outline: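 Each baseline scan was followed >3 h later by a blocking scan, with blocker given as an i.v. bolus 5–10 min before radioligand. Femoral arterial samples were taken every 15 s to 120 s, then at 3–120 min, and parent radioligand was measured by reversed-phase radio-HPLC. VT was estimated by voxel-level Logan analysis, uncorrected for blood volume, with identifiability as % SE. A Lassen plot of regional VT gave occupancy from its slope and VND from its x-intercept.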

COX-1 [6] = target: T1, COX-1; assay: paired baseline/preblock PET experiments with [11C]PS13 in rhesus monkey; format: in vivo, rhesus monkey (Macaca mulatta); settings: for whole-brain radioactivity of [11C]PS13 after administration of blocker: 45 min after radioligand, PS13 1 mg/kg, KTP-Me 3 mg/kg i.v.; for peak whole-brain radioactivity of [11C]PS13 after administration of blocker: blocker i.v. before [11C]PS13: PS13 1 mg/kg, KTP-Me 3 mg/kg, MC1 0.3 mg/kg; for decline of whole-brain radioactivity from peak / radioactivity in whole brain: 45 min after injection
Outline: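 Male rhesus monkeys (7.5–12.8 kg) received an i.v. bolus of radioligand (212 ± 37 MBq; 114 ± 74 GBq/μmol) over 1 min. A baseline scan was followed more than 3 h later by a blocking scan, with inhibitor given i.v. minutes before radioligand. Scans were corrected for attenuation and scatter, and frames ran from 30 s to 10 min. Whole-brain (gray matter) time–activity curves were expressed as SUV.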

[7] = radioligand stability in monkey whole blood and plasma in vitro; format: in vitro ADME; settings: monkey whole blood or plasma, 30 min, room temperature
Outline: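 Formulated radioligand was incubated with monkey whole blood or plasma at room temperature for at least 30 min. Blood was lysed with water, and samples were deproteinized with acetonitrile and centrifuged at 10 000g. Supernatants were analysed by reversed-phase radio-HPLC, and precipitates were γ-counted for extraction efficiency. Stability was taken as the % unchanged radioligand divided by radiochemical purity.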

[8] = plasma free fraction by ultrafiltration, pooled human plasma; format: in vitro ADME; settings: pooled (standard) human plasma
Outline: (§1)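 Free fraction was measured in triplicate by ultrafiltration through membrane filters, with filtrate radioactivity read by γ-counting. Plasma was venous plasma from each monkey, or pooled human arterial plasma stored at −80 °C. The human plasma served as the standard for normalization across studies.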

[9] = baseline PET brain time-activity curves in rhesus monkey; format: in vivo, rhesus monkey (Macaca mulatta); settings: for decline of whole-brain radioactivity from peak / radioactivity concentration in whole brain: at 85 min; for peak radioactivity concentration in whole brain / time of peak radioactivity concentration in whole brain: i.v. radioligand
Outline: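 Male rhesus monkeys (7.5–12.8 kg) were given ketamine (10 mg/kg i.m.) and kept on 1.6% isoflurane, head in a stereotaxic frame, and imaged on a microPET Focus 220. Radioligand (212 ± 37 MBq) in saline-ethanol 90:10 was given as an i.v. bolus over 1 min. The 120 min acquisition was reconstructed by FORE/2D FBP with attenuation, scatter and decay correction and coregistered to an MRI template. Regional gray-matter curves were expressed as SUV.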

[10] = radiometabolite analysis of monkey plasma after i.v. radioligand; format: in vivo, rhesus monkey
[11] = plasma free fraction by ultrafiltration, monkey plasma; format: in vitro ADME
Outline: as §1

[12] = log D by partition between n-octanol and sodium phosphate buffer; format: physicochemical; settings: n-octanol / sodium phosphate buffer 0.15 M, pH 7.4
Outline: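 Radioligand partitioned between n-octanol and 0.15 M sodium phosphate buffer, pH 7.4. Radioactivity in each phase counted by γ-counter. Buffer-phase radioactivity corrected for parent fraction by reversed-phase radio-HPLC on a C18 column.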

COX-2 [13] = settings: read-out: IC50 COX-2 human; cited from earlier work
[14] = cited from earlier work
[15] = baseline of the paired experiment using KTP-Me
[16] = baseline of the paired experiments using PS13
[17] = baseline of the paired experiment with MC1

Molecule: C[C@@H](C(=O)O)c1cccc(C(=O)c2ccccc2)c1 (single isomer, unassigned) [R-enantiomer of KTP]
potency for inhibiting COX-1 (COX-1 [1]): negligible potency

Molecule: C[C@H](C(=O)O)c1cccc(C(=O)c2ccccc2)c1 [KTP, (S)-ketoprofen, reference compound]
IC50 (COX-1 [2]): 1 nM
IC50 (COX-1 [3]; read-out: IC50 COX-1 human): 20 nM
IC50 (COX-1 [3]; read-out: IC50 for inhibiting human COX-1): 47 nM
IC50 (COX-2 [4]): 400 nM

Molecule: COC(=O)[C@@H](C)c1cccc(C(=O)c2ccccc2)c1 [KTP-Me, (S)-ketoprofen methyl ester, reference compound]
VND of [11C]PS13 (x-axis intercept of Lassen plot), by blocker experiment (COX-1 [5]): 1.8 mL/cm^3
COX-1 occupancy (slope of Lassen plot) (COX-1 [5]; PS13 1 mg/kg, KTP-Me 3 mg/kg i.v., radioligand [11C]PS13): 72 ± 4%
whole-brain radioactivity of [11C]PS13 after administration of blocker (COX-1 [6]): 1.09 SUV
peak whole-brain radioactivity of [11C]PS13 after administration of blocker (COX-1 [6]): 4.14 SUV

Molecule: COc1ccc(-c2nc(OCF)nn2-c2ccc(OC)cc2)cc1 [[^2H2,^18F]PS2]
IC50 (COX-1 [2]): 3.6 ± 1 nM
IC50 (COX-1 [3]; read-out: IC50 COX-1 human): 4 ± 2 nM
IC50 (COX-2 [4]): > 1000 nM

Molecule: COc1ccc(-c2nc(OC)nn2-c2ccc(OC)cc2)cc1 [[^11C]PS1]
IC50 (COX-1 [2]): 4.6 ± 1.3 nM
IC50 (COX-1 [3]; read-out: IC50 COX-1 human): 5 ± 5.2 nM
IC50 (COX-2 [13]): > 1000 nM
IC50 (COX-2 [4]): > 1000 nM

Molecule: [^11C]-Ketoprofen [[^11C]KTP]
brain penetrance [14]: poorly brain-penetrant

Second part, led by results:

reduction of [11C]PS13 brain regional VT values by preadministration (COX-1 [5]; PS13 1 mg/kg): no effect
time of peak brain radioactivity of [11C]PS13 after administration of blocker (COX-1 [6]; MC1 0.3 mg/kg i.v.): 3.5 min
peak whole-brain radioactivity of [11C]PS13 after administration of blocker (COX-1 [6]): 4.86 SUV
Molecule: COc1cc(NCc2cccs2)nc(-c2ccc(S(C)(=O)=O)cc2)n1 [MC1, 6-methoxy-2-(4-(methylsulfonyl)phenyl)-N-(thiophen-2-ylmethyl)pyrimidin-4-amine, reference compound]
fold lower potency for inhibiting COX-1 than COX-2 (COX-1 [2]; monkey): > 1000 fold
fold lower potency for inhibiting COX-1 than COX-2 (COX-1 [3]; human): > 1000 fold

VND of [11C]PS13 (x-axis intercept of Lassen plot), by blocker experiment (COX-1 [5]): 2.5 mL/cm^3
reduction of [11C]PS13 brain regional VT values by preadministration (COX-1 [5]; PS13 1 mg/kg): about 55%
receptor occupancy at 1 mg/kg (COX-1 [5]; rhesus monkey, iv, read-out: COX-1 occupancy (slope of Lassen plot)): 87 ± 4%
whole-brain radioactivity of [11C]PS13 after administration of blocker (COX-1 [6]): 1.11 SUV
peak whole-brain radioactivity of [11C]PS13 after administration of blocker (COX-1 [6]): 3.60 SUV
Molecule: COc1ccc(-c2nc(OCC(F)(F)F)nn2-c2ccc(OC)cc2)cc1 [PS13, 1,5-bis(4-methoxyphenyl)-3-(2,2,2-trifluoroethoxy)-1H-1,2,4-triazole]

radiochemical stability [7]: > 99%
human fP (n = 3) [8]: 0.021 ± 0.000
decline of whole-brain radioactivity from peak [9]: 74%
radioactivity concentration in whole brain [9]: 1.05 SUV
peak radioactivity concentration in whole brain ([9]; rhesus monkey): 4.11 SUV
time of peak radioactivity concentration in whole brain ([9]; rhesus monkey): 7 min
radioactivity in skull on brain image (radiodefluorination) ([9]; rhesus monkey): uptake of radioactivity in skull
radioactivity in plasma that was parent radioligand ([10]; by about 25 min after i.v. injection): 50%
monkey fP (n = 3) [11]: 0.039 ± 0.001
log D (n = 6) [12]: 3.26 ± 0.01
Molecule: [2H]C([2H])([18F])Oc1nc(-c2ccc(OC)cc2)n(-c2ccc(OC)cc2)n1 [[^2H2,^18F]PS2]

radiochemical stability [7]: > 99%
human fP (n = 3) [8]: 0.036 ± 0.001
decline of whole-brain radioactivity from peak [9]: 85%
radioactivity concentration in whole brain [9]: 0.62 SUV
peak radioactivity concentration in whole brain ([9]; rhesus monkey): 4.26 SUV
time of peak radioactivity concentration in whole brain ([9]; rhesus monkey): 1.75 min
monkey fP (n = 3) [11]: 0.042 ± 0.001
log D (n = 6) [12]: 3.29 ± 0.00
Molecule: COc1ccc(-c2nc(O[11CH3])nn2-c2ccc(OC)cc2)cc1 [[^11C]PS1]

identifiability (SE) of VT (COX-1 [5]; all examined brain regions, Logan graphical analysis): 0.1–1.8%
radioactivity uptake in brain specifically bound to COX-1 (COX-1 [5]; pharmacological preblock experiments, monkey): about 55%
radiochemical stability [7]: > 99%
human fP (n = 3) [8]: 0.002 ± 0.000
decline of whole-brain radioactivity from peak [9]: 54%
radioactivity in plasma represented by each species ([10]; 90 min after i.v. injection of [11C]PS13, radio-HPLC): 48.9%
radioactivity in plasma represented by unchanged radioligand ([10]; at 90 min, baseline and self-block experiments): about 50%
monkey fP (n = 3) [11]: 0.011 ± 0.001
log D (n = 6) [12]: 4.26 ± 0.04
decline of whole-brain radioactivity from peak (COX-1 [6]; [15]): 43%
radioactivity in whole brain (COX-1 [6]; [15]): 1.65 SUV
decline of whole-brain radioactivity from peak (COX-1 [6]; [16]): 36%
radioactivity in whole brain (COX-1 [6]; [16]): 1.88 SUV
peak radioactivity in whole brain (COX-1 [6]; [15]): 2.90 SUV
peak uptake of radioactivity in brain (COX-1 [6]; [17]): 3.73 SUV
time of peak uptake of radioactivity in brain (COX-1 [6]; [17]): 3.5 min
peak radioactivity in whole brain (COX-1 [6]; [16]): 2.92 SUV
Molecule: COc1ccc(-c2nc(OCC(F)(F)F)nn2-c2ccc(OC)cc2)cc1 [[^11C]PS13, [^11C]1,5-bis(4-methoxyphenyl)-3-(2,2,2-trifluoroethoxy)-1H-1,2,4-triazole]
